# What was measured:
# [1] = tested on: Human immunodeficiency virus 2; assay: Antiviral activity against HIV2 ROD infected in human MT4 cells after 5 days by MTT assay; type: functional, organism-based; settings: Human immunodeficiency virus 2, ISOLATE ROD, MT4, 120 h
# How it was run: (§1)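 MT-4 cells in RPMI 1640 with 10% heat-inactivated FCS, 2 mM L-glutamine, 0.1% bicarbonate and gentamicin, seeded at 6 × 10⁵ cells/mL final with virus or mock infection. Viability read by MTT after 5 days at 540 and 690 nm, using the median OD of three wells. CC50 is 50% loss of mock-infected OD540. EC50 is 50% inhibition of virus-induced CPE. SI = CC50/EC50. Mean ± SD of ≥2 experiments.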
# [2] = tested on: Human immunodeficiency virus 1; assay: Antiviral activity against HIV1 3B infected in human MT4 cells after 5 days by MTT assay; type: functional, organism-based; settings: Human immunodeficiency virus 1, 3B, MT4, 120 h; how it was run: as §1
# [3] = Selectivity index, ratio of CC50 for human MT4 cells to EC50 for HIV1 3B; type: toxicity, cell-based; settings: read-out: Ratio CC50/EC50; how it was run: as §1
# [4] = Cytotoxicity against human MT4 cells after 5 days by MTT assay; type: cell-based; how it was run: as §1
# [5] = Selectivity index, ratio of CC50 for human PBMC to EC50 for HIV1 3B
# How it was run: (§2)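 PBMCs infected with HIV-1 IIIB and cultured with a range of compound concentrations. EC50 is 50% inhibition of supernatant p24 core antigen (ELISA) relative to drug-free culture. CC50 is 50% reduction in cell viability. SI = CC50/EC50. Mean ± SD of ≥2 experiments.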
# Vaccinia virus = assay: Antiviral activity against Vaccina virus infected in human E6SM cell assessed as inhibition of virus-induced cytopathicity; type: functional, organism-based; settings: Orthopoxvirus vaccinia
# [6] = Cytotoxicity against african green monkey Vero cells by MTT assay; type: cell-based; settings: chlorocebus sabaeus
# Human respirovirus 3 = assay: Antiviral activity against Parainfluenza virus 3 infected in african green monkey Vero cells assessed as inhibition of virus-induced cytopathicity; type: functional, organism-based; settings: Human respirovirus 3, Vero
# [7] = tested on: Human immunodeficiency virus; assay: Antiviral activity against HIV SO6141 infected in human MT4 cells after 5 days by MTT assay; type: functional, organism-based; settings: Human immunodeficiency virus 1, SO6141, MT4, 120 h; how it was run: as §1
# [8] = Cytotoxicity against human PBMC after 5 days by MTT assay; type: cell-based; how it was run: as §2
# [9] = tested on: Simian immunodeficiency virus; assay: Antiviral activity against SIV MAC251 infected in human MT4 cells after 5 days by MTT assay; type: functional, organism-based; settings: MAC251, MT4, 120 h; how it was run: as §1
# Reovirus sp. = assay: Antiviral activity against Reovirus infected in african green monkey Vero cells assessed as inhibition of virus-induced cytopathicity; type: functional, organism-based
# [10] = Cytotoxicity against human E6SM cells by MTT assay; type: cell-based
# Human alphaherpesvirus 1 [11] = assay: Antiviral activity against HSV1 KOS infected in human E6SM cell assessed as inhibition of virus-induced cytopathicity; type: functional, organism-based; settings: Human alphaherpesvirus 1, KOS
# Human alphaherpesvirus 1 [12] = assay: Antiviral activity against TK-deficient acyclovir-resistant HSV1 KOS infected in human E6SM cell assessed as inhibition of virus-induced cytopathicity; type: functional, organism-based; settings: Human alphaherpesvirus 1, KOS
# [13] = tested on: Vesicular stomatitis virus; assay: Antiviral activity against VSV infected in human E6SM cell assessed as inhibition of virus-induced cytopathicity; type: functional, organism-based
# [14] = tested on: Vesicular stomatitis virus; assay: Antiviral activity against VSV infected in human HeLa cell assessed as inhibition of virus-induced cytopathicity; type: functional, organism-based
# Sindbis virus = assay: Antiviral activity against Sindbis virus infected in african green monkey Vero cells assessed as inhibition of virus-induced cytopathicity; type: functional, organism-based
# [15] = Cytotoxicity against human HeLa cells by MTT assay; type: cell-based
# [16] = tested on: Respiratory syncytial virus; assay: Antiviral activity against RSV infected in human HeLa cell assessed as inhibition of virus-induced cytopathicity; type: functional, organism-based
# [17] = tested on: Human immunodeficiency virus 1; assay: Antiviral activity against HIV1 3B infected in human PBMC assessed as inhibition of viral p24 antigen production by ELISA; type: functional, organism-based; settings: Human immunodeficiency virus 1, 3B; how it was run: as §2
# Human alphaherpesvirus 2 = assay: Antiviral activity against HSV2 G infected in human E6SM cell assessed as inhibition of virus-induced cytopathicity; type: functional, organism-based; settings: Human alphaherpesvirus 2, strain G
# Punta Toro virus = assay: Antiviral activity against Punta Toro virus infected in african green monkey Vero cells assessed as inhibition of virus-induced cytopathicity; type: functional, organism-based
SMILES,EC50 [1] [µM],EC50 [2] [µM],selectivity ratio [3],CC50 at 120 h [4] [µM],other results
C=C[n+]1ccc(-c2cc[n+](C)cc2)cc1,> 26.1,> 26.1,< 1,26.1,–
CC[n+]1ccc(-c2cc[n+](Cc3cc(C[n+]4ccc(-c5cc[n+](CC)cc5)cc4)cc(C[n+]4ccc(-c5cc[n+](Cc6cc(C[n+]7ccc(-c8cc[n+](Cc9cc(C[n+]%10ccc(-c%11cc[n+](CC)cc%11)cc%10)cc(C[n+]%10ccc(-c%11cc[n+](CC)cc%11)cc%10)c9)cc8)cc7)cc(-[n+]7ccc(-c8cc[n+](-c9cc(C[n+]%10ccc(-c%11cc[n+](Cc%12cc(C[n+]%13ccc(-c%14cc[n+](CC)cc%14)cc%13)cc(C[n+]%13ccc(-c%14cc[n+](CC)cc%14)cc%13)c%12)cc%11)cc%10)cc(C[n+]%10ccc(-c%11cc[n+](Cc%12cc(C[n+]%13ccc(-c%14cc[n+](CC)cc%14)cc%13)cc(C[n+]%13ccc(-c%14cc[n+](CC)cc%14)cc%13)c%12)cc%11)cc%10)c9)cc8)cc7)c6)cc5)cc4)c3)cc2)cc1.F[P-](F)(F)(F)(F)F.F[P-](F)(F)(F)(F)F.F[P-](F)(F)(F)(F)F.F[P-](F)(F)(F)(F)F.F[P-](F)(F)(F)(F)F.F[P-](F)(F)(F)(F)F.F[P-](F)(F)(F)(F)F.F[P-](F)(F)(F)(F)F.F[P-](F)(F)(F)(F)F.F[P-](F)(F)(F)(F)F.F[P-](F)(F)(F)(F)F.F[P-](F)(F)(F)(F)F.F[P-](F)(F)(F)(F)F.F[P-](F)(F)(F)(F)F.F[P-](F)(F)(F)(F)F.F[P-](F)(F)(F)(F)F.F[P-](F)(F)(F)(F)F.F[P-](F)(F)(F)(F)F.F[P-](F)(F)(F)(F)F.F[P-](F)(F)(F)(F)F.F[P-](F)(F)(F)(F)F.F[P-](F)(F)(F)(F)F.F[P-](F)(F)(F)(F)F.F[P-](F)(F)(F)(F)F.F[P-](F)(F)(F)(F)F.F[P-](F)(F)(F)(F)F,9.82,1.4,13.3,> 18.6,Ratio CC50/EC50 [5]: <1; EC50 (Vaccinia virus): > 50 µg/mL; MCC [6]: > 50 µg/mL; EC50 (Human respirovirus 3): > 50 µg/mL; EC50 [7]: 1.23 µM; CC50 at 120 h [8]: 0.52 µg/mL; EC50 [9]: ≥ 0.49 µM; EC50 (Reovirus sp.): > 50 µg/mL; MCC [10]: > 50 µg/mL; EC50 (Human alphaherpesvirus 1 [11]): 6 µg/mL; EC50 (Human alphaherpesvirus 1 [12]): 30 µg/mL; EC50 [13]: > 50 µg/mL; EC50 [14]: > 50 µg/mL; EC50 (Sindbis virus): > 50 µg/mL; MCC [15]: > 50 µg/mL; EC50 [16]: 50 µg/mL; EC50 [17]: > 0.52 µg/mL; EC50 (Human alphaherpesvirus 2): 50 µg/mL; EC50 (Punta Toro virus): > 50 µg/mL
CC[n+]1ccc(-c2cc[n+](Cc3cc(C[n+]4ccc(-c5cc[n+](CC)cc5)cc4)cc(C[n+]4ccc(-c5cc[n+](CC)cc5)cc4)c3)cc2)cc1,> 81.1,> 81.1,< 1,> 81.1,–
BrCC[n+]1ccc(-c2ccncc2)cc1,> 79.2,> 79.2,< 1,79.2,–
NCCC[n+]1ccc(-c2ccncc2)cc1,> 346,> 346,< 1,> 346,–
C=C[n+]1ccc(-c2ccncc2)cc1,> 15.9,> 15.9,< 1,15.9,–
C=C[n+]1ccc(-c2cc[n+](CCc3ccc([N+](=O)[O-])cc3)cc2)cc1,> 0.4,> 0.4,< 1,0.4,–
C[n+]1ccc(-c2cc[n+](CBr)cc2)cc1,> 5.1,> 5.1,< 1,5.1,–
NCCC[n+]1ccc(-c2cc[n+](Cc3ccccc3)cc2)cc1,> 0.9,> 0.9,< 1,0.9,–
C=C[n+]1ccc(-c2cc[n+](Cc3cc(C[n+]4ccc(-c5cc[n+](C=C)cc5)cc4)cc(C[n+]4ccc(-c5cc[n+](C=C)cc5)cc4)c3)cc2)cc1,> 33.4,> 33.4,< 1,33.4,–
C=C[n+]1ccc(-c2cc[n+](Cc3ccccc3)cc2)cc1,> 2.7,> 2.7,< 1,2.7,–
C[n+]1ccc(-c2cc[n+](C)cc2)cc1,> 25.2,> 25.2,< 1,25.2,–
CC[n+]1ccc(-c2ccncc2)cc1,> 282,> 282,< 1,281,–
BrCC[n+]1ccc(-c2cc[n+](CCBr)cc2)cc1,> 20.6,5.88,3.5,20.6,EC50 [9]: > 20.6 µM
O=c1[nH]c(=O)n([C@H]2C[C@H](O)[C@@H](CO)O2)cc1/C=C/Br [BRIVUDINE],–,–,–,–,EC50 (Vaccinia virus): 9.6 µg/mL; MCC [6]: > 400 µg/mL; EC50 (Human respirovirus 3): > 400 µg/mL; EC50 (Reovirus sp.): > 400 µg/mL; MCC [10]: > 400 µg/mL; EC50 (Human alphaherpesvirus 1 [11]): 0.384 µg/mL; EC50 (Human alphaherpesvirus 1 [12]): > 400 µg/mL; EC50 [13]: > 400 µg/mL; EC50 [14]: > 400 µg/mL; EC50 (Sindbis virus): > 400 µg/mL; MCC [15]: > 400 µg/mL; EC50 [16]: > 400 µg/mL; EC50 (Human alphaherpesvirus 2): 80 µg/mL; EC50 (Punta Toro virus): > 400 µg/mL
OCC[n+]1ccc(-c2cc[n+](Cc3cc(C[n+]4ccc(-c5cc[n+](CCO)cc5)cc4)cc(C[n+]4ccc(-c5cc[n+](CCO)cc5)cc4)c3)cc2)cc1,> 104,33.3,3.11,> 104,EC50 [7]: > 104 µM; EC50 [9]: 37.7 µM
OCc1cc(CO)cc(-[n+]2ccc(-c3cc[n+](-c4cc(CO)cc(CO)c4)cc3)cc2)c1,> 2.7,> 2.7,< 1,2.7,–
NCCC[n+]1ccc(-c2cc[n+](CCCN)cc2)cc1,> 3.3,> 3.3,< 1,3.3,–
CC[n+]1ccc(-c2cc[n+](Cc3ccc(CBr)cc3)cc2)cc1,> 0.9,> 0.9,< 1,0.9,–
NC(=O)c1ncn([C@@H]2O[C@H](CO)[C@@H](O)[C@H]2O)n1 [RIBAVIRIN],–,–,–,–,EC50 (Vaccinia virus): 48 µg/mL; MCC [6]: > 400 µg/mL; EC50 (Reovirus sp.): 80 µg/mL; MCC [10]: > 400 µg/mL; EC50 (Human alphaherpesvirus 1 [11]): > 400 µg/mL; EC50 (Human alphaherpesvirus 1 [12]): > 400 µg/mL; EC50 [13]: > 400 µg/mL; EC50 [14]: 48 µg/mL; EC50 (Sindbis virus): > 400 µg/mL; MCC [15]: > 400 µg/mL; EC50 (Human alphaherpesvirus 2): > 400 µg/mL
CC[n+]1ccc(-c2cc[n+](Cc3cc(CO)cc(C[n+]4ccc(-c5cc[n+](CC)cc5)cc4)c3)cc2)cc1,> 10.6,> 10.6,< 1,10.6,–
CCC[n+]1ccc(-c2ccncc2)cc1,> 363,> 363,< 1,> 363,–
CC[n+]1ccc(-c2cc[n+](Cc3cc(C[n+]4ccc(-c5cc[n+](CC)cc5)cc4)cc(-[n+]4ccc(-c5cc[n+](-c6cc(C[n+]7ccc(-c8cc[n+](CC)cc8)cc7)cc(C[n+]7ccc(-c8cc[n+](CC)cc8)cc7)c6)cc5)cc4)c3)cc2)cc1.F[P-](F)(F)(F)(F)F.F[P-](F)(F)(F)(F)F.F[P-](F)(F)(F)(F)F.F[P-](F)(F)(F)(F)F.F[P-](F)(F)(F)(F)F.F[P-](F)(F)(F)(F)F.F[P-](F)(F)(F)(F)F.F[P-](F)(F)(F)(F)F.F[P-](F)(F)(F)(F)F.F[P-](F)(F)(F)(F)F,> 49,1.01,48.5,> 49,Ratio CC50/EC50 [5]: 34; EC50 (Vaccinia virus): > 50 µg/mL; MCC [6]: > 50 µg/mL; EC50 (Human respirovirus 3): > 50 µg/mL; EC50 [7]: > 49 µM; CC50 at 120 h [8]: 26.8 µg/mL; EC50 [9]: > 49 µM; EC50 (Reovirus sp.): > 50 µg/mL; MCC [10]: > 50 µg/mL; EC50 (Human alphaherpesvirus 1 [11]): 6 µg/mL; EC50 (Human alphaherpesvirus 1 [12]): 30 µg/mL; EC50 [13]: > 50 µg/mL; EC50 [14]: > 50 µg/mL; EC50 (Sindbis virus): > 50 µg/mL; MCC [15]: > 50 µg/mL; EC50 [16]: 50 µg/mL; EC50 [17]: 0.79 µg/mL; EC50 (Human alphaherpesvirus 2): 50 µg/mL; EC50 (Punta Toro virus): > 50 µg/mL
BrCc1cc(CBr)cc(-[n+]2ccc(-c3cc[n+](-c4cc(CBr)cc(CBr)c4)cc3)cc2)c1,> 148,> 148,< 1,> 148,–

# From ChEMBL document CHEMBL1155465, “"Viologen" dendrimers as antiviral agents: the effect of charge number and distance” (J Med Chem, 2010)
